According to ChEMBL document CHEMBL1275345, “Pyrazolo[1',5':1,6]pyrimido[4,5-d]pyridazin-4(3H)-ones as selective human A(1) adenosine receptor ligands” (Bioorg Med Chem, 2010):
pKi: −log10 of the molar value. One block for each compound: values may come before it.

Columns and labels:
Adenosine receptor A1 = target: T1, Adenosine receptor A1 (Homo sapiens, UniProt P30542); test: Displacement of [3H]DPCPX from human adenosine A1 receptor expressed in CHO-A1 cells after 60 mins; type: cell-based
T1 sequence (P30542 whole entry): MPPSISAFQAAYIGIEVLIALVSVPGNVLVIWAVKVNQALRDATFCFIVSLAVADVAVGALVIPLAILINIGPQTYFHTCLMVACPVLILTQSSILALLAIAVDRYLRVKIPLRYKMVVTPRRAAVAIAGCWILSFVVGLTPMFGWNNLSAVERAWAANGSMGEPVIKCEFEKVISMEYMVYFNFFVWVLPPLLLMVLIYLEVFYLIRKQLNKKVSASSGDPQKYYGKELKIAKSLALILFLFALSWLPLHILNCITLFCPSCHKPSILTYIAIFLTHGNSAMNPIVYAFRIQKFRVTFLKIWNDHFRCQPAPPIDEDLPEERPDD
Summary of the method: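 Competition binding on membranes from CHO cells expressing human A1 receptor, labelled with 2 nM [3H]DPCPX. Non-specific binding defined with (R)-PIA. Incubation at 25 °C for 60 min, then filtration and beta scintillation counting. Result given as Ki (nM) or % inhibition at the single test concentration. Means of four separate assays, each in triplicate.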

Adenosine receptor A2a [1] = target: T2, Adenosine receptor A2a (Homo sapiens, UniProt P29274); test: Displacement of [3H]ZM241385 from human adenosine A2a receptor expressed in HeLa cells after 30 mins; type: cell-based
T2 sequence (P29274 whole entry): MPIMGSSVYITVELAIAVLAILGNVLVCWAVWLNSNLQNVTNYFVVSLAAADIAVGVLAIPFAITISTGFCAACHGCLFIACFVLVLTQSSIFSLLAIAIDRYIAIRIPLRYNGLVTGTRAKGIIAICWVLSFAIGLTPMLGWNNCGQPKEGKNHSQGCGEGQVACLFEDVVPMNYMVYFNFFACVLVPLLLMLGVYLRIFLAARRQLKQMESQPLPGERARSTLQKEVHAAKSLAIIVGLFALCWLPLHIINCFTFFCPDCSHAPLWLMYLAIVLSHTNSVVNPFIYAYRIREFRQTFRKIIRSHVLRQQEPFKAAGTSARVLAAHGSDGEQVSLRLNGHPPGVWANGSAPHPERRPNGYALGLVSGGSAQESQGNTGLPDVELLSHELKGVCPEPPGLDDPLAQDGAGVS
Summary of the method: (§1)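 [3H]ZM241385 specific binding in HeLa cells expressing human A2A receptor. Incubation at 25 °C for 30 min, followed by filtration and beta scintillation counting. Output is Ki (nM) or % inhibition at the single test concentration. Values are means of four separate assays, each performed in triplicate.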

Adenosine receptor A2b [2] = target: T3, Adenosine receptor A2b (Homo sapiens, UniProt P29275); test: Displacement of [3H]DPCPX from human adenosine A2b receptor expressed in HEK293 cells after 30 mins; type: cell-based
T3 sequence (P29275 whole entry): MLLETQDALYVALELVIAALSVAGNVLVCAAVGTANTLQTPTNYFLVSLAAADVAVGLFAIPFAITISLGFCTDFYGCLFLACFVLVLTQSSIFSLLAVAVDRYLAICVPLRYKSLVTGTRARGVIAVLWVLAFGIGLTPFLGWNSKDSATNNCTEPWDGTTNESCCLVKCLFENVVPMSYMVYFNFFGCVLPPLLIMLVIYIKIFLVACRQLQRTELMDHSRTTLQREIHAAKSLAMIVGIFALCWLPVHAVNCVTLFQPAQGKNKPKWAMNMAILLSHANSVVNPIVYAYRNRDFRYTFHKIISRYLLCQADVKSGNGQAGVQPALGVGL

[3] = target: T4, Adenosine receptor A3 (Homo sapiens) (UniProt P0DMS8); test: Displacement of [3H]NECA from human adenosine A3 receptor expressed in HeLa cells at 10 uM after 180 mins; type: cell-based
T4 sequence (whole entry): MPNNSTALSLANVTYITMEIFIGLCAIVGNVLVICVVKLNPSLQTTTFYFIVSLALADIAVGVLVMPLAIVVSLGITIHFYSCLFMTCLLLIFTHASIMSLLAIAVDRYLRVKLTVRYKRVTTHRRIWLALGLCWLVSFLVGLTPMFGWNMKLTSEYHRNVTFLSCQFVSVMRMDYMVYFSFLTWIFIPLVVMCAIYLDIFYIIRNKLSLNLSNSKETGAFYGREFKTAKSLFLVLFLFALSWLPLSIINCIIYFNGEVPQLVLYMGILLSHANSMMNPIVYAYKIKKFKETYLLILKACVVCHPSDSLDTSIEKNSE
Summary of the method: (§2)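 HeLa cells expressing human A3 receptor, with displacement of [3H]NECA. Incubated at 25 °C for 180 min, then filtered and counted by beta scintillation. Ki (nM) or percentage inhibition at the single test concentration. Means of four assays, each in triplicate.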

Homo sapiens [4] = organism: Homo sapiens; test: Selectivity ratio of Ki for human adenosine A2a receptor to Ki for human A1 receptor
Homo sapiens [5] = organism: Homo sapiens; test: Selectivity ratio of Ki for human adenosine A2b receptor to Ki for human A1 receptor
[6] = Binding affinity to bovine adenosine A2a receptor; design: species or system Bos taurus
Adenosine receptor A3 [7] = target: T5, Adenosine receptor A3 (Bos taurus, UniProt Q0VC81); test: Binding affinity to bovine adenosine A3 receptor
T5 sequence (Q0VC81 whole entry): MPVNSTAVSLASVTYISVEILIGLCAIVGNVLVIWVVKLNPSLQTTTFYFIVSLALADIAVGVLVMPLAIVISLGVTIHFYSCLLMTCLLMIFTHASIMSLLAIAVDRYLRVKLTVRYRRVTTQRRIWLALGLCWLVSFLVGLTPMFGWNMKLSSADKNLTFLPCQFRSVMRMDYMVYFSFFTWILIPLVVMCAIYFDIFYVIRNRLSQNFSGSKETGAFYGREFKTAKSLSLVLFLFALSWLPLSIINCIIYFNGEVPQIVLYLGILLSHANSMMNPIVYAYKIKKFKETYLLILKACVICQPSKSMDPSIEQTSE

Adenosine receptor A2a [8] = target: T2, Adenosine receptor A2a; test: Displacement of [3H]ZM241385 from human adenosine A2a receptor expressed in HeLa cells at 10 uM after 30 mins; type: cell-based; summary of the method: as §1
[9] = target: T6, Adenosine receptor A2b (Homo sapiens) (UniProt P29275); test: Displacement of [3H]DPCPX from human adenosine A2b receptor expressed in HEK293 cells at 10 uM after 30 mins; type: cell-based
T6 sequence (whole entry): T3 sequence (P29275 whole entry)
Summary of the method: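 Human A2B receptor expressed in HEK-293 cells, with displacement of [3H]DPCPX. Incubated at 25 °C for 30 min, then filtered and counted by beta scintillation. Reported as Ki (nM) or percentage inhibition at the single test concentration. Means of four independent assays, each run in triplicate.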

Adenosine receptor A3 [10] = target: T7, Adenosine receptor A3 (Homo sapiens, UniProt P0DMS8); test: Displacement of [3H]NECA from human adenosine A3 receptor expressed in HeLa cells after 180 mins; type: cell-based; summary of the method: as §2
T7 sequence (P0DMS8 whole entry): T4 sequence (whole entry)

[11] = Binding affinity to human adenosine A2 receptor
[12] = target: T8, Adenosine receptor A1 (Bos taurus) (UniProt P28190); test: Binding affinity to bovine adenosine A1 receptor at 34 uM
T8 sequence (whole entry): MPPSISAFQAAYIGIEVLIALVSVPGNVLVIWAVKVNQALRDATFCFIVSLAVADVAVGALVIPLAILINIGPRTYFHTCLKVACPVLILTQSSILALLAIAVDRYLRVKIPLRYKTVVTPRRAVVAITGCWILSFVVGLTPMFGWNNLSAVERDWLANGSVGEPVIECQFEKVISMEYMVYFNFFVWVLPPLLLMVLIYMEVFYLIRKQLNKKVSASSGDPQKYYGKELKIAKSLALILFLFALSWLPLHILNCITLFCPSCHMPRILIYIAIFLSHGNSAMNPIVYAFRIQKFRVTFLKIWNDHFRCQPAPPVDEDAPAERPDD

Bos taurus = organism: Bos taurus; test: Binding affinity to bovine adenosine A2a receptor at 34 uM
Adenosine receptor A2b [13] = target: T3, Adenosine receptor A2b; test: Binding affinity to human adenosine A2b receptor
Summary of the method: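 Competition binding on human A2B receptors expressed in HEK-293 cells, displacing [3H]DPCPX. Bound radioactivity was separated by filtration and counted by beta scintillation. Values are means of four separate assays, each run in triplicate.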

Compound: Cc1nn(Cc2ccccc2)c(=O)c2ncn3nc(-c4ccsc4)cc3c12
- pKi (Adenosine receptor A1): 7.07
- pKi (Adenosine receptor A2a [1]): 5.13
- pKi (Adenosine receptor A2b [2]): 5.33
- inhibition [3]: < 50%
- fold change (FC) (Homo sapiens [4]): 90
- fold change (FC) (Homo sapiens [5]): 56

Compound: Cc1nn(Cc2ccccc2)c(=O)c2ncn3nc(-c4ccccc4)cc3c12
- pKi (Adenosine receptor A1): 6.98
- inhibition (Adenosine receptor A2a [8]): < 50%
- pKi (Adenosine receptor A2b [2]): 5.12
- inhibition [3]: < 50%

Compound: O=C(Cc1cccc2ccccc12)Nc1nc2nn(CCCc3ccccc3)cc2c2nc(-c3ccco3)nn12
- pKi (Adenosine receptor A3 [7]): 6.52
- pKi [11]: 6.10

Next, values leading:

- pKi [6]: < 5.00
- pKi (Adenosine receptor A3 [7]): < 6.00
Compound: O=c1c(-c2ccccc2)nnc2n(-c3ccccc3)c3ccccc3n12

- pKi (Adenosine receptor A1): 5.51
- inhibition (Adenosine receptor A2a [8]): < 50%
- inhibition [9]: < 50%
- pKi (Adenosine receptor A3 [10]): 5.33
Compound: Cc1nn(C(C)c2ccccc2)c(=O)c2nc(C)n3nc(-c4ccccc4)cc3c12 (configuration not stated)

- inhibition [12]: 0%
- inhibition (Bos taurus): 8.7%
Compound: COc1ccc(-c2nc3c(O)nc4ccccc4n3n2)cc1

- pKi (Adenosine receptor A3 [7]): < 5.00
- pKi (Adenosine receptor A2b [13]): < 5.00
Compound: COc1ccc(CCCn2ncc3c2nc(N)n2nc(-c4ccco4)nc32)cc1
